Assay results published in ChEMBL document CHEMBL4680254, “Design, synthesis and discovery of 2(1H)-quinolone derivatives for the treatment of pulmonary fibrosis through inhibition of TGF-β/smad dependent and independent pathway” (Eur J Med Chem, 2020).
Active and inactive are the calls of the source. The calls are words filed in the database; no cut-off is given here.

What was measured:
[1] = system: NRK-49F; assay: Inhibition of TGF-beta-induced collagen accumulation in rat NRK-49F cells at 10 uM incubated for 2 days by PSR staining based microscopic analysis relative to control; type: functional; conditions: 48 h, time 2 day
Outline: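 NRK-49F cells were grown 3 days in DMEM with 5% FBS, then 2 days in DMEM with 1% ITS. Next came 2 days with TGF-β 5 ng/ml plus or minus compound 10 µM. Cells were fixed in 4% paraformaldehyde and stained 4 h with 0.1% Picrosirius Red, then rinsed with acetic acid. Dye was eluted with 0.1 M NaOH and OD read at 540 nm. Inhibition = […] ×100%, in triplicate.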

[2] = Cytotoxicity against rat NRK-49F cells assessed as cell survival rate at 10 uM incubated for 72 hrs by MTT assay; type: cell-based; conditions: read-out: Activity
Outline: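 NRK-49F cells were seeded at 0.5×10^5 cells/ml, cultured overnight, then exposed to compound 10 µM for 72 h. MTT was added and incubated 4 h, formazan dissolved in DMSO and absorbance read. Survival = (treated − zero)/(blank − zero) A ×100%, done in triplicate.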

[3] = system: NRK-49F; assay: Inhibition of TGF-beta-induced collagen accumulation in rat NRK-49F cells incubated for 2 days by PSR staining based microscopic analysis; type: functional, cell-based; conditions: 48 h
[4] = system: L929; assay: Antimigratory activity in mouse L929 cells assessed as inhibition of TGF-beta-induced cell migration at 10 uM incubated for 24 hrs by wound healing assay; type: functional, cell-based
Outline: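 Mouse L929 fibroblasts (MEM, 10% FBS, 37 °C, 5% CO₂) were grown to confluence and scratched with a pipette tip to a 100 µm wound. They were then kept in serum-free medium with or without TGF-β 5 ng/ml and compound 10 µM for 24 h. Wounds were imaged by light microscopy at 0, 12 and 24 h.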

| Structure (SMILES) | inhibition at 10 µM [1] [%] | viability at 72 h, 10 µM [2] [%] | IC50 [3] [µM] | inhibition [4] |
| --- | --- | --- | --- | --- |
| CN1CCN(CC(=O)Nc2ccc(Oc3cc(=O)[nH]c4ccccc34)c(F)c2)CC1 | 73.9 | 99 | – | – |
| CCN(CC)CC(=O)Nc1ccc(Nc2cc(=O)[nH]c3ccccc23)cc1 | 44.2 | 82.6 | – | – |
| O=C(CNC1CCOCC1)Nc1ccc(Oc2cc(=O)[nH]c3ccccc23)c(F)c1 | 53.9 | 90.8 | – | – |
| CC(C)(C)OC(=O)N1CCN(CC(=O)Nc2ccc(Oc3cc(=O)[nH]c4ccccc34)cc2)CC1 | 76.2 | 75.6 | – | – |
| CCN1CCN(CC(=O)Nc2ccc(Nc3cc(=O)[nH]c4ccccc34)cc2)CC1 | 46 | 64.8 | – | – |
| O=C(CNC1CCOCC1)Nc1ccc(Oc2cc(=O)[nH]c3ccccc23)cc1 | 46 | 96 | – | – |
| CC(C)(C)N1CCN(CC(=O)Nc2ccc(Oc3cc(=O)[nH]c4ccccc34)cc2)CC1 | 73.2 | 92.7 | – | – |
| CN1CCN(CC(=O)Nc2ccc(Oc3cc(=O)[nH]c4ccccc34)cc2)CC1 | 43.7 | 80.2 | – | – |
| CC(C)(C)OC(=O)N1CCN(CC(=O)Nc2ccc(Oc3cc(=O)[nH]c4ccccc34)c(F)c2)CC1 | 89.1 | 86.2 | 6.12 | Active |
| O=C(CN1CCOCC1)Nc1ccc(Oc2cc(=O)[nH]c3ccccc23)cc1 | 59.3 | 95.7 | – | – |
| CCN(CC)CC(=O)Nc1ccc(Oc2cc(=O)[nH]c3ccccc23)cc1 | 86.1 | 96.3 | 5.27 | Active |
| CC(C)(C)N1CCN(CC(=O)Nc2ccc(Oc3ccc4ccc(=O)[nH]c4c3)c(F)c2)CC1 | 67.7 | 89.8 | – | – |
| CN(C)C1CCN(CC(=O)Nc2ccc(Oc3cc(=O)[nH]c4ccccc34)c(F)c2)CC1 | 60.7 | 98.6 | – | – |
| O=C(CN1CCN(C(=O)C2CC2)CC1)Nc1ccc(Oc2ccc3ccc(=O)[nH]c3c2)c(F)c1 | 56.6 | 98.2 | – | – |
| CCNCC(=O)Nc1ccc(Oc2cc(=O)[nH]c3ccccc23)c(F)c1 | 50.6 | 99.3 | – | – |
| CCN(CC)CC(=O)Nc1ccc(Oc2cc(=O)[nH]c3ccccc23)c(F)c1 | 58.8 | 106 | – | – |
| CCN1CCN(CC(=O)Nc2ccc(Sc3cc(=O)[nH]c4ccccc34)cc2)CC1 | 56.6 | 78 | – | – |
| O=C(CN1CCOCC1)Nc1ccc(Nc2cc(=O)[nH]c3ccccc23)cc1 | 40.9 | 81.9 | – | – |
| CCNCC(=O)Nc1ccc(Sc2cc(=O)[nH]c3ccccc23)cc1 | 51.1 | 87.7 | – | – |
| O=C(CN1CCN(C(=O)C2CC2)CC1)Nc1ccc(Oc2cc(=O)[nH]c3ccccc23)cc1 | 78.3 | 92.2 | – | – |

| Structure (SMILES) | inhibition at 10 µM [1] [%] | viability at 72 h, 10 µM [2] [%] | IC50 [3] [µM] | inhibition [4] |
| --- | --- | --- | --- | --- |
| CC(C)(C)N1CCN(CC(=O)Nc2ccc(Oc3ccc4[nH]c(=O)ccc4c3)c(F)c2)CC1 | 61.5 | 83.3 | – | – |
| O=C(CN1CCN(C(=O)C2CC2)CC1)Nc1ccc(Oc2ccc3[nH]c(=O)ccc3c2)c(F)c1 | 34.6 | 95.2 | – | – |
| O=C(CN1CCCCC1)Nc1ccc(Oc2cc(=O)[nH]c3ccccc23)cc1 | 27.4 | 78.5 | – | – |
| CN1CCN(CC(=O)Nc2ccc(Nc3cc(=O)[nH]c4ccccc34)cc2)CC1 | 38.9 | 78 | – | – |
| O=C(CN1CCCCC1)Nc1ccc(Oc2cc(=O)[nH]c3ccccc23)c(F)c1 | 38.3 | 87.2 | – | – |
| CC(=O)N1CCN(CC(=O)Nc2ccc(Oc3cc(=O)[nH]c4ccccc34)c(F)c2)CC1 | 42.7 | 108 | – | – |
| CCNCC(=O)Nc1ccc(Nc2cc(=O)[nH]c3ccccc23)cc1 | 28.7 | 83.7 | – | – |
| O=C(CN1CCNCC1)Nc1ccc(Oc2cc(=O)[nH]c3ccccc23)cc1 | 58.1 | 95.1 | – | – |
| O=C(CN1CCCC1)Nc1ccc(Sc2cc(=O)[nH]c3ccccc23)cc1 | 80.9 | 87 | 5.33 | Active |
| CN(C)C1CCN(CC(=O)Nc2ccc(Nc3cc(=O)[nH]c4ccccc34)cc2)CC1 | 50.2 | 83.5 | – | – |
| CCN1CCN(CC(=O)Nc2ccc(Oc3cc(=O)[nH]c4ccccc34)cc2)CC1 | 41.7 | 91.7 | – | – |
| O=C(CN1CCOCC1)Nc1ccc(Sc2cc(=O)[nH]c3ccccc23)cc1 | 53.4 | 77.4 | – | – |
| O=C(CN1CCCCC1)Nc1ccc(Sc2cc(=O)[nH]c3ccccc23)cc1 | 28.4 | 93.5 | – | – |
| CC1CCN(CC(=O)Nc2ccc(Oc3cc(=O)[nH]c4ccccc34)cc2)CC1 | 31.5 | 79.9 | – | – |
| CN(C)C1CCN(CC(=O)Nc2ccc(Sc3cc(=O)[nH]c4ccccc34)cc2)CC1 | 51.1 | 80.3 | – | – |
| O=C(CN1CCOCC1)Nc1ccc(Oc2cc(=O)[nH]c3ccccc23)c(F)c1 | 47.3 | 90.8 | – | – |
| CCNCC(=O)Nc1ccc(Oc2cc(=O)[nH]c3ccccc23)cc1 | 25.4 | 89.2 | – | – |
| O=C(CN1CCCC1)Nc1ccc(Oc2cc(=O)[nH]c3ccccc23)cc1 | 68 | 82.2 | – | – |
| CN(C)C1CCN(CC(=O)Nc2ccc(Oc3cc(=O)[nH]c4ccccc34)cc2)CC1 | 43.9 | 81.2 | – | – |
| CC1CCN(CC(=O)Nc2ccc(Oc3cc(=O)[nH]c4ccccc34)c(F)c2)CC1 | 45.9 | 105 | – | – |

| Structure (SMILES) | inhibition at 10 µM [1] [%] | viability at 72 h, 10 µM [2] [%] | IC50 [3] [µM] | inhibition [4] |
| --- | --- | --- | --- | --- |
| CN1CCN(CC(=O)Nc2ccc(Sc3cc(=O)[nH]c4ccccc34)cc2)CC1 | 40 | 86.7 | – | – |
| CC1CCN(CC(=O)Nc2ccc(Sc3cc(=O)[nH]c4ccccc34)cc2)CC1 | 28.6 | 116 | – | – |
| O=C(CNC1CCOCC1)Nc1ccc(Nc2cc(=O)[nH]c3ccccc23)cc1 | 50 | 83.5 | – | – |
| CCN1CCN(CC(=O)Nc2ccc(Oc3cc(=O)[nH]c4ccccc34)c(F)c2)CC1 | 49.1 | 89.6 | – | – |
| O=C(CN1CCCC1)Nc1ccc(Nc2cc(=O)[nH]c3ccccc23)cc1 | 59.9 | 72.5 | – | – |
| CC(=O)N1CCN(CC(=O)Nc2ccc(Sc3cc(=O)[nH]c4ccccc34)cc2)CC1 | 39.4 | 101 | – | – |
| CC(C)(C)OC(=O)N1CCN(CC(=O)Nc2ccc(Sc3cc(=O)[nH]c4ccccc34)cc2)CC1 | 72.4 | 71.2 | – | – |
| CC(C)(C)OC(=O)N1CCN(CC(=O)Nc2ccc(Oc3ccc4ccc(=O)[nH]c4c3)c(F)c2)CC1 | 76.4 | 89.7 | – | – |
| CC(=O)N1CCN(CC(=O)Nc2ccc(Nc3cc(=O)[nH]c4ccccc34)cc2)CC1 | 39 | 72.5 | – | – |
| O=C(CNC1CCOCC1)Nc1ccc(Sc2cc(=O)[nH]c3ccccc23)cc1 | 53 | 83.9 | – | – |
| CCN(CC)CC(=O)Nc1ccc(Sc2cc(=O)[nH]c3ccccc23)cc1 | 58.6 | 85.5 | – | – |
| CC(C)(C)OC(=O)N1CCN(CC(=O)Nc2ccc(Oc3ccc4[nH]c(=O)ccc4c3)c(F)c2)CC1 | 57.4 | 85.6 | – | – |
| O=C(CN1CCCCC1)Nc1ccc(Nc2cc(=O)[nH]c3ccccc23)cc1 | 24.4 | 75.4 | – | – |
| O=C(CN1CCCC1)Nc1ccc(Oc2cc(=O)[nH]c3ccccc23)c(F)c1 | 49.5 | 96.4 | – | – |
| CC(=O)N1CCN(CC(=O)Nc2ccc(Oc3cc(=O)[nH]c4ccccc34)cc2)CC1 | 50 | 96.3 | – | – |
| CC1CCN(CC(=O)Nc2ccc(Nc3cc(=O)[nH]c4ccccc34)cc2)CC1 | 20.1 | 82.5 | – | – |
| O=C(CN1CCNCC1)Nc1ccc(Oc2cc(=O)[nH]c3ccccc23)c(F)c1 | 60.3 | 93.3 | – | – |
| CC(C)(C)OC(=O)N1CCN(CC(=O)Nc2ccc(Nc3cc(=O)[nH]c4ccccc34)cc2)CC1 | 73.3 | 67.5 | – | – |
| CC(C)(C)N1CCN(CC(=O)Nc2ccc(Oc3cc(=O)[nH]c4ccccc34)c(F)c2)CC1 | 78 | 93.1 | 4.47 | Active |
